Reference: ChEMBL document CHEMBL1151195, “New isoprenylated flavones, artochamins A--E, and cytotoxic principles from Artocarpus chama” (2004)
Values after ≈ are worked out from the molar mass of the structure shown.

Key:
CAKI-1 = experiment: Cytotoxicity against human Caki1 cells; assay type: functional; conditions: read-out: ED50 (the source's name)
Summary of the method: (§1)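 Growth inhibition in cultured human tumor cell lines. Compound stocks were made in DMSO and held at -70 °C, then diluted into culture medium to a final DMSO level of ≤1% (v/v).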

[1] = Cytotoxicity against human KBVIN cells; assay type: functional; conditions: read-out: ED50 (the source's name); summary of the method: as §1
[2] = Cytotoxicity against human U87MG cells; assay type: functional, U-87MG ATCC; conditions: U-87 MG, read-out: ED50 (the source's name); summary of the method: as §1
1A9 = experiment: Cytotoxicity against human 1A9 cells; assay type: functional; conditions: read-out: ED50 (the source's name); summary of the method: as §1
HCT-8 = experiment: Cytotoxicity against human HCT8 cells; assay type: functional; conditions: read-out: ED50 (the source's name); summary of the method: as §1
PC-3 = experiment: Cytotoxicity against human PC3 cells; assay type: functional; conditions: read-out: ED50 (the source's name); summary of the method: as §1
MDA-MB-231 = experiment: Cytotoxicity against human MDA-MB-231 cells; assay type: functional; conditions: read-out: ED50 (the source's name); summary of the method: as §1
SK-MEL-2 = experiment: Cytotoxicity against human SK-MEL-2 cells; assay type: functional; conditions: read-out: ED50 (the source's name); summary of the method: as §1
MCF7 = experiment: Cytotoxicity against human MCF7 cells; assay type: functional; conditions: read-out: ED50 (the source's name); summary of the method: as §1
A549 = experiment: Cytotoxicity against human A549 cells; assay type: functional; conditions: read-out: ED50 (the source's name); summary of the method: as §1
KB = experiment: Cytotoxicity against human KB cells; assay type: functional; conditions: read-out: ED50 (the source's name); summary of the method: as §1

Structure (SMILES)	EC50 (CAKI-1) [mg/L]	EC50 [1] [mg/L]	EC50 [2] [mg/L]	EC50 (1A9) [mg/L]	EC50 (HCT-8) [mg/L]	EC50 (PC-3) [mg/L]	EC50 (MDA-MB-231) [mg/L]	EC50 (SK-MEL-2) [mg/L]	EC50 (MCF7) [mg/L]	EC50 (A549) [mg/L]	EC50 (KB) [mg/L]
COc1cc2oc(-c3ccc(O)cc3O)c(CC=C(C)C)c(=O)c2c(O)c1/C=C/C(C)C [ARTOCARPIN]	4.9 (≈ 11.2 µM)	3.6 (≈ 8.25 µM)	3.7 (≈ 8.48 µM)	3.4 (≈ 7.79 µM)	3.8 (≈ 8.71 µM)	4.1 (≈ 9.39 µM)	3.8 (≈ 8.71 µM)	5.4 (≈ 12.4 µM)	3.3 (≈ 7.56 µM)	3.3 (≈ 7.56 µM)	3.2 (≈ 7.33 µM)
CC(C)=CCc1c2c(c(O)c3c(=O)c4c(oc13)-c1c(O)cc(O)c3c1C(C4)C(C)(C)O3)C=CC(C)(C)O2 (centres undefined) [ARTONIN A]									6.7 (≈ 13.3 µM)	6.1 (≈ 12.1 µM)	
CC(C)=CCc1c(-c2cc(O)c(O)cc2O)oc2c3c(cc(O)c2c1=O)OC(C)(C)C=C3 [ARTONIN E]	9.7 (≈ 22.2 µM)	> 10	6.4 (≈ 14.7 µM)	< 1.25	3.3 (≈ 7.56 µM)	6.9 (≈ 15.8 µM)	3 (≈ 6.87 µM)	4.3 (≈ 9.85 µM)	2.2 (≈ 5.04 µM)	8.5 (≈ 19.5 µM)	6.5 (≈ 14.9 µM)
COc1ccc2c(c1)OC(C=C(C)C)c1c-2oc2cc(O)c(/C=C/C(C)C)c(O)c2c1=O (centres undefined) [CYCLOARTOCARPIN A]									6 (≈ 13.8 µM)	6.6 (≈ 15.2 µM)	
CC1(C)C=Cc2c(cc(O)c3c(=O)c4c(oc23)-c2c(O)cc(O)c3c2C(C4)C(C)(C)O3)O1 (centres undefined) [CYCLOARTOBILOXANTHONE]									7.7 (≈ 17.7 µM)	7.2 (≈ 16.6 µM)	
CC1(C)C=Cc2c(cc(O)c3c(=O)cc(-c4ccc(O)c(O)c4)oc23)O1 [ARTOCHAMIN C]	5.3 (≈ 15 µM)	3.4 (≈ 9.65 µM)	7.2 (≈ 20.4 µM)	2 (≈ 5.68 µM)	2.3 (≈ 6.53 µM)	4.2 (≈ 11.9 µM)	6.2 (≈ 17.6 µM)	2.3 (≈ 6.53 µM)	2.2 (≈ 6.24 µM)	3 (≈ 8.51 µM)	3.4 (≈ 9.65 µM)
